Laboratory results as given in ChEMBL document CHEMBL3785003, “Di- and Triterpenoids from the Leaves of Casearia balansae and Neurite Outgrowth Promoting Effects of PC12 Cells” (J Nat Prod, 2016).
Calls of active or inactive are those of the source. No cut-off for these calls is given here.

Tests used:
PC-12 [1] = test: Induction of NGF-mediated neutrite outgrowth of rat PC12 cells after 96 hrs by phase contrast microscopic analysis; format: functional, cell-based; conditions: for EC50: PC-12, 96 h
In short: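 PC12 cells grown at 37 °C in DMEM with 5% heat-inactivated FBS and 5% horse serum, dissociated with 1 mM EGTA in PBS, seeded on poly-L-lysine (3 × 10^4 cells/well). After 24 h, switched to 1% FBS/1% HS medium with NGF 20 ng/mL plus test concentrations. Scored as % neurite-bearing cells; EC50 by regression; triplicate.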

PC-12 [2] = test: Induction of neutrite outgrowth of rat PC12 cells after 96 hrs in absence of NGF by phase contrast microscopic analysis; format: functional, cell-based
In short: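 Poly-L-lysine-seeded PC12 cells (3 × 10^4 cells/well) in 1% FBS/1% horse serum test medium with graded compound concentrations for 96 h. Neurites at least one cell-body diameter counted as neurite-bearing under phase contrast. At least 100 cells per field, three fields per well, six wells per sample. Result expressed as percentage of total cells.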

Row | SMILES | EC50 (PC-12 [1]) [µM] | Activity (PC-12 [1]) | Activity (PC-12 [2])
1 | CC(C)=CCC[C@](C)(O)[C@H]1CC[C@@]2(C)[C@@H]3CC=C4[C@@H](CCC(=O)C4(C)C)[C@]3(C)C(=O)C[C@]12C | > 50 | – | –
2 | CC(C)(O)/C=C/C(=O)[C@](C)(O)[C@H]1CC[C@@]2(C)[C@@H]3CC=C4[C@@H](C[C@H](O)C(=O)C4(C)C)[C@]3(C)C(=O)C[C@]12C | > 50 | – | –
3 | C=C(C)[C@@H](C)C[C@@H](O)[C@@H](C)[C@H]1CC[C@@]2(C)[C@@H]3CCC4=C(C[C@]35O[C@@H]5C[C@]12C)C(=O)C[C@H](O)C4(C)C | > 50 | – | –
4 | CC(=O)[C@H]1CC[C@@]2(C)[C@@H]3CC=C4[C@@H](C[C@H](O)C(=O)C4(C)C)[C@]3(C)C(=O)C[C@]12C | > 50 | – | –
5 | CC(C)=CCC(=O)[C@](C)(O)[C@H]1CC[C@@]2(C)[C@@H]3CC=C4[C@@H](C[C@H](O)C(=O)C4(C)C)[C@]3(C)C(=O)C[C@]12C | – | inactive | inactive
6 | C=CC(=C)CC[C@]1(C)[C@H](C)C[C@H](OC)[C@@]23C(=C[C@@H](O)C[C@@H]12)[C@@H](OC)O[C@H]3OC(C)=O | 8.3 | – | –
7 | C=CC(=C)CC[C@]1(C)[C@H](C)C[C@H](OC)[C@@]23C(=C[C@@H](OC(C)=O)C[C@@H]12)[C@@H](OC(=O)CCC)O[C@@H]3OC(C)=O | 5.2 | – | –
8 | C=CC(=C)CC[C@]1(C)[C@H](C)C[C@H](OC)[C@@]23C(=C[C@H](O)C[C@@H]12)[C@@H](OC)O[C@@H]3OC(C)=O | 2.9 | – | –
9 | C=CC(=C)CC[C@]1(C)[C@H](C)C[C@H](OC)[C@@]23C(=C[C@@H](O)C[C@@H]12)[C@@H](OC)O[C@H]3OC | 5.4 | – | –
10 | CC(C)=CCC[C@](C)(O)[C@H]1CC[C@@]2(C)[C@@H]3CC=C4[C@@H](C[C@H](O)C(=O)C4(C)C)[C@]3(C)C(=O)C[C@]12C | 10 | – | –
